Measurements from different studies.
Each line is one published result; the experiments were not run side by side. ≈ marks a conversion by molar mass, not a printed value.
Organism: Staphylococcus aureus

Cc1onc(-c2ccccc2)c1C(=O)N[C@@H]1C(=O)N2[C@@H]1SC(C)(C)[C@@H]2C(=O)O
MIC (microbial growth; MRSA; drug-resistant strain): > 4 µg/mL

O=C(O)c1cn(C2CC2)c2cc(N3CCNCC3)c(F)cc2c1=O
MIC (microbial growth, broth dilution; ATCC33591 MRSA; 16 h, drug-resistant strain): 6.25 µM

COc1cccc(OC)c1C(=O)N[C@@H]1C(=O)N2[C@@H]1SC(C)(C)[C@@H]2C(=O)O
MIC (microbial growth, broth dilution; ATCCBAA44; drug-resistant strain): > 64 µg/mL

O=C(O)c1cn(C2CC2)c2cc(N3CCNCC3)c(F)cc2c1=O
inhibition zone (microbial growth, well diffusion; ATCC23235; 100 µg/mL): 36 mm

CC(=O)NC[C@H]1CN(c2ccc(N3CCOCC3)c(F)c2)C(=O)O1
MBC (microbial killing; ATCC43300 MRSA): 40.6 µg/mL (≈ 120 µM)

C[C@@H](N)[C@H](O)CCCCCCCC(=O)CCCCCCCCCCCCCC[C@@H](O[C@@H]1O[C@H](CO)[C@H](O)[C@H](O)[C@H]1O)[C@@H](C)N
inhibition (microbial growth, resazurin; ATCC12600; 50 µM): 99%

CN(C)[C@@H]1C(O)=C(C(N)=O)C(=O)[C@@]2(O)C(O)=C3C(=O)c4c(O)cccc4[C@@](C)(O)[C@H]3C[C@@H]12
MIC (microbial growth, broth dilution; ATCC33591 MRSA; 16 h, drug-resistant strain): 100 µM

CC(=O)NC[C@H]1CN(c2ccc(N3CCOCC3)c(F)c2)C(=O)O1
MIC (microbial growth, broth dilution; MRSA): 1 µg/mL

C[C@H]1COc2c(N3CCN(C)CC3)c(F)cc3c(=O)c(C(=O)O)cn1c23
MIC (microbial growth; MRSA; drug-resistant strain): 0.25 µg/mL

CCOC(=O)/C=C1/SC(N/N=C/c2c(-c3ccc(F)cc3)nc3ncccn23)=NC1=O
inhibition zone (microbial growth, well diffusion; ATCC23235; 100 µg/mL): 10 mm

CCc1ccc(N2C(=O)/C(=C3/C(=O)N(C)c4ccc(Cl)cc43)NC2=S)cc1
MIC (microbial growth, broth dilution; ATCC43300 MRSA): 9.2 µg/mL

CN[C@H](CC(C)C)C(=O)N[C@H]1C(=O)N[C@@H](CC(N)=O)C(=O)N[C@H]2C(=O)N[C@H]3C(=O)N[C@H](C(=O)N[C@H](C(=O)O)c4cc(O)cc(O)c4-c4cc3ccc4O)[C@H](O)c3ccc(c(Cl)c3)Oc3cc2cc(c3O[C@@H]2O[C@H](CO)[C@@H](O)[C@H](O)[C@H]2O[C@H]2C[C@](C)(N)[C@H](O)[C@H](C)O2)Oc2ccc(cc2Cl)[C@H]1O
MIC (microbial growth, broth dilution; ATCCBAA44; drug-resistant strain): 1 µg/mL

COc1ccc2c(c1OC)CN1CCc3cc4c(cc3C1C2)OCO4 (stereo not shown)
MIC50 (microbial growth; 24 h): > 1600 µM

O=C/C=C/c1ccccc1
inhibition zone (microbial growth, well diffusion; MTCC96; 1000 µg/mL, 18 h): 8 mm

CN1C(=S)N(c2ccccc2)C(=O)/C1=C1/C(=O)N(C)c2ccc(Cl)cc21
MIC (microbial growth, broth dilution; ATCC43300 MRSA): 2.4 µg/mL

C[C@@H]1C[C@@H]([C@H](O)CC2CC(=O)NC(=O)C2)C(=O)[C@@H](C)C1
MIC (microbial growth, broth dilution; ATCC6538): 28 µg/mL
